Measurements: ChEMBL document CHEMBL5058577, “EUbOPEN Chemogenomics Library 2 (Multiplex)” (2022)

System: HEK-293T
Assay: Multiplex assay against HEK293T
Format: toxicity, cell-based
Conditions: human
How it was run: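 Imaging took place on a CQ1 microscope at 37°C and 5% CO2 once compound had been added to live cells stained at seeding with Hoechst33342, BioTracker Green Microtubule Cytoskeleton Dye, MitoTracker Red and Annexin V Alexa Fluor 680. CellPathfinder machine-learning gating classed cells as Hoechst high-intensity objects or normal cells, classed normal cells as having healthy, pyknosed or fragmented nuclei, and classed pyknosed cells as mitotic or apoptotic. Tubulin, mitochondrial-mass and membrane-permeability phenotypes are per cents of the healthy-nucleus cells.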

[1] = 12 h, 1 µM, compound concentration 1 uM, replicate 1
[2] = 12 h, 1 µM, compound concentration 1 uM, replicate 2
[3] = 12 h, 10 µM, compound concentration 10 uM, replicate 1
[4] = 12 h, 10 µM, compound concentration 10 uM, replicate 2
[5] = 24 h, 1 µM, compound concentration 1 uM, replicate 1
[6] = 24 h, 1 µM, compound concentration 1 uM, replicate 2
[7] = 24 h, 10 µM, compound concentration 10 uM, replicate 1
[8] = 24 h, 10 µM, compound concentration 10 uM, replicate 2
[9] = 48 h, 1 µM, compound concentration 1 uM, replicate 1
[10] = 48 h, 1 µM, compound concentration 1 uM, replicate 2
[11] = 48 h, 10 µM, compound concentration 10 uM, replicate 1
[12] = 48 h, 10 µM, compound concentration 10 uM, replicate 2

## CNC[C@H](O)c1ccc(O)c(O)c1 [EPINEPHRINE]
[1]
  Population Apoptotic (%): 20%
  Population Fragmented Nuclei (%): 6%
  Population Healthy Nuclei (%): 81%
  Population Hoechst High Intensity Objects (%): 7%
  Population Membrane Permeable-Phenotype (%): 0%
  Population Mitochondria Different-Phenotype (%): 31%
  Population Mitotic Cells (%): 80%
  Population Normal (%): 92%
  Population Pyknosed Nuclei (%): 11%
  Population Tubulin-Different-Phenotype (%): 26%
[2]
  Population Apoptotic (%): 56%
  Population Hoechst High Intensity Objects (%): 6%
  Population Mitochondria Different-Phenotype (%): 65%
  Population Mitotic Cells (%): 43%
  Population Normal (%): 93%
  Population Tubulin-Different-Phenotype (%): 27%
[3]
  Population Apoptotic (%): 55%
  Population Fragmented Nuclei (%): 12%
  Population Healthy Nuclei (%): 75%
  Population Hoechst High Intensity Objects (%): 9%
  Population Membrane Permeable-Phenotype (%): 1%
  Population Mitochondria Different-Phenotype (%): 65%
  Population Mitotic Cells (%): 44%
  Population Normal (%): 90%
  Population Pyknosed Nuclei (%): 11%
  Population Tubulin-Different-Phenotype (%): 39%
[4]
  Population Apoptotic (%): 56%
  Population Fragmented Nuclei (%): 11%
  Population Healthy Nuclei (%): 61%
  Population Hoechst High Intensity Objects (%): 40%
  Population Membrane Permeable-Phenotype (%): 0%
  Population Mitochondria Different-Phenotype (%): 62%
  Population Mitotic Cells (%): 43%
  Population Normal (%): 59%
  Population Pyknosed Nuclei (%): 26%
  Population Tubulin-Different-Phenotype (%): 25%
[5]
  Population Apoptotic (%): 19%
  Population Fragmented Nuclei (%): 9%
  Population Healthy Nuclei (%): 80%
  Population Hoechst High Intensity Objects (%): 5%
  Population Membrane Permeable-Phenotype (%): 0%
  Population Mitochondria Different-Phenotype (%): 25%
  Population Mitotic Cells (%): 80%
  Population Normal (%): 94%
  Population Pyknosed Nuclei (%): 9%
  Population Tubulin-Different-Phenotype (%): 21%
[6]
  Population Apoptotic (%): 36%
  Population Hoechst High Intensity Objects (%): 7%
  Population Membrane Permeable-Phenotype (%): 1%
  Population Mitochondria Different-Phenotype (%): 41%
  Population Mitotic Cells (%): 63%
  Population Normal (%): 92%
  Population Pyknosed Nuclei (%): 10%
  Population Tubulin-Different-Phenotype (%): 18%
[7]
  Population Apoptotic (%): 50%
  Population Fragmented Nuclei (%): 13%
  Population Healthy Nuclei (%): 75%
  Population Hoechst High Intensity Objects (%): 8%
  Population Membrane Permeable-Phenotype (%): 0%
  Population Mitochondria Different-Phenotype (%): 50%
  Population Mitotic Cells (%): 50%
  Population Normal (%): 91%
  Population Pyknosed Nuclei (%): 11%
  Population Tubulin-Different-Phenotype (%): 36%
[8]
  Population Apoptotic (%): 80%
  Population Fragmented Nuclei (%): 11%
  Population Healthy Nuclei (%): 71%
  Population Hoechst High Intensity Objects (%): 39%
  Population Mitochondria Different-Phenotype (%): 43%
  Population Mitotic Cells (%): 19%
  Population Normal (%): 60%
  Population Pyknosed Nuclei (%): 17%
  Population Tubulin-Different-Phenotype (%): 25%
[9]
  Population Apoptotic (%): 16%
  Population Fragmented Nuclei (%): 11%
  Population Healthy Nuclei (%): 81%
  Population Hoechst High Intensity Objects (%): 3%
  Population Membrane Permeable-Phenotype (%): 1%
  Population Mitochondria Different-Phenotype (%): 13%
  Population Mitotic Cells (%): 83%
  Population Normal (%): 96%
  Population Pyknosed Nuclei (%): 7%
  Population Tubulin-Different-Phenotype (%): 9%
[10]
  Population Apoptotic (%): 35%
  Population Fragmented Nuclei (%): 12%
  Population Healthy Nuclei (%): 78%
  Population Mitochondria Different-Phenotype (%): 24%
  Population Mitotic Cells (%): 64%
  Population Pyknosed Nuclei (%): 8%
  Population Tubulin-Different-Phenotype (%): 15%
[11]
  Population Apoptotic (%): 33%
  Population Fragmented Nuclei (%): 21%
  Population Healthy Nuclei (%): 72%
  Population Hoechst High Intensity Objects (%): 3%
  Population Membrane Permeable-Phenotype (%): 0%
  Population Mitochondria Different-Phenotype (%): 25%
  Population Mitotic Cells (%): 66%
  Population Normal (%): 96%
  Population Pyknosed Nuclei (%): 5%
  Population Tubulin-Different-Phenotype (%): 11%
[12]
  Population Apoptotic (%): 69%
  Population Fragmented Nuclei (%): 17%
  Population Healthy Nuclei (%): 67%
  Population Hoechst High Intensity Objects (%): 21%
  Population Mitochondria Different-Phenotype (%): 34%
  Population Mitotic Cells (%): 30%
  Population Normal (%): 78%
  Population Pyknosed Nuclei (%): 14%
  Population Tubulin-Different-Phenotype (%): 13%

## O=S(=O)(c1ccccc1)c1cnc2c(N3CCNCC3)cccc2c1 [INTEPIRDINE]
[1]
  Population Apoptotic (%): 40%
  Population Fragmented Nuclei (%): 7%
  Population Healthy Nuclei (%): 80%
  Population Hoechst High Intensity Objects (%): 7%
  Population Membrane Permeable-Phenotype (%): 0%
  Population Mitochondria Different-Phenotype (%): 54%
  Population Mitotic Cells (%): 60%
  Population Normal (%): 92%
  Population Pyknosed Nuclei (%): 12%
  Population Tubulin-Different-Phenotype (%): 43%
  Total Cell Count: 403
[2]
  Population Apoptotic (%): 50%
  Population Healthy Nuclei (%): 74%
  Population Hoechst High Intensity Objects (%): 10%
  Population Mitochondria Different-Phenotype (%): 69%
  Population Mitotic Cells (%): 50%
  Population Normal (%): 89%
  Population Pyknosed Nuclei (%): 17%
  Population Tubulin-Different-Phenotype (%): 23%
  Total Cell Count: 336
[3]
  Population Apoptotic (%): 51%
  Population Fragmented Nuclei (%): 8%
  Population Healthy Nuclei (%): 72%
  Population Hoechst High Intensity Objects (%): 10%
  Population Membrane Permeable-Phenotype (%): 0%
  Population Mitochondria Different-Phenotype (%): 70%
  Population Mitotic Cells (%): 48%
  Population Normal (%): 89%
  Population Pyknosed Nuclei (%): 18%
  Population Tubulin-Different-Phenotype (%): 58%
  Total Cell Count: 326
[4]
  Population Apoptotic (%): 46%
  Population Fragmented Nuclei (%): 4%
  Population Healthy Nuclei (%): 79%
  Population Hoechst High Intensity Objects (%): 7%
  Population Mitochondria Different-Phenotype (%): 76%
  Population Mitotic Cells (%): 53%
  Population Normal (%): 92%
  Population Pyknosed Nuclei (%): 15%
  Population Tubulin-Different-Phenotype (%): 50%
  Total Cell Count: 349
[5]
  Population Apoptotic (%): 28%
  Population Fragmented Nuclei (%): 6%
  Population Healthy Nuclei (%): 80%
  Population Hoechst High Intensity Objects (%): 5%
  Population Membrane Permeable-Phenotype (%): 0%
  Population Mitochondria Different-Phenotype (%): 35%
  Population Mitotic Cells (%): 71%
  Population Normal (%): 94%
  Population Pyknosed Nuclei (%): 12%
  Population Tubulin-Different-Phenotype (%): 26%
  Total Cell Count: 530
[6]
  Population Apoptotic (%): 58%
  Population Fragmented Nuclei (%): 7%
  Population Healthy Nuclei (%): 85%
  Population Mitochondria Different-Phenotype (%): 43%
  Population Mitotic Cells (%): 41%
  Population Pyknosed Nuclei (%): 7%
  Population Tubulin-Different-Phenotype (%): 14%
  Total Cell Count: 416
[7]
  Population Apoptotic (%): 52%
  Population Fragmented Nuclei (%): 11%
  Population Healthy Nuclei (%): 75%
  Population Hoechst High Intensity Objects (%): 6%
  Population Membrane Permeable-Phenotype (%): 0%
  Population Mitochondria Different-Phenotype (%): 50%
  Population Mitotic Cells (%): 47%
  Population Normal (%): 93%
  Population Pyknosed Nuclei (%): 12%
  Population Tubulin-Different-Phenotype (%): 33%
  Total Cell Count: 439
[8]
  Population Apoptotic (%): 51%
  Population Fragmented Nuclei (%): 9%
  Population Healthy Nuclei (%): 82%
  Population Hoechst High Intensity Objects (%): 4%
  Population Mitochondria Different-Phenotype (%): 61%
  Population Mitotic Cells (%): 48%
  Population Normal (%): 95%
  Population Pyknosed Nuclei (%): 8%
  Population Tubulin-Different-Phenotype (%): 42%
  Total Cell Count: 458
[9]
  Population Apoptotic (%): 17%
  Population Fragmented Nuclei (%): 12%
  Population Healthy Nuclei (%): 80%
  Population Hoechst High Intensity Objects (%): 4%
  Population Membrane Permeable-Phenotype (%): 1%
  Population Mitochondria Different-Phenotype (%): 25%
  Population Mitotic Cells (%): 82%
  Population Normal (%): 95%
  Population Pyknosed Nuclei (%): 7%
  Population Tubulin-Different-Phenotype (%): 16%
  Total Cell Count: 866
[10]
  Population Apoptotic (%): 25%
  Population Fragmented Nuclei (%): 13%
  Population Healthy Nuclei (%): 79%
  Population Hoechst High Intensity Objects (%): 3%
  Population Membrane Permeable-Phenotype (%): 0%
  Population Mitochondria Different-Phenotype (%): 26%
  Population Mitotic Cells (%): 75%
  Population Normal (%): 96%
  Population Pyknosed Nuclei (%): 6%
  Population Tubulin-Different-Phenotype (%): 12%
  Total Cell Count: 641
[11]
  Population Apoptotic (%): 40%
  Population Fragmented Nuclei (%): 14%
  Population Healthy Nuclei (%): 75%
  Population Hoechst High Intensity Objects (%): 4%
  Population Membrane Permeable-Phenotype (%): 0%
  Population Mitochondria Different-Phenotype (%): 45%
  Population Mitotic Cells (%): 59%
  Population Normal (%): 95%
  Population Pyknosed Nuclei (%): 10%
  Population Tubulin-Different-Phenotype (%): 30%
  Total Cell Count: 606
[12]
  Population Apoptotic (%): 18%
  Population Fragmented Nuclei (%): 11%
  Population Healthy Nuclei (%): 82%
  Population Mitochondria Different-Phenotype (%): 38%
  Population Mitotic Cells (%): 81%
  Population Pyknosed Nuclei (%): 5%
  Population Tubulin-Different-Phenotype (%): 27%
  Total Cell Count: 673
